Test system: Fibroblast
Experiment: Multiplex assay against human fibroblast
Type: toxicity, cell-based
Procedure, shortened: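 Cells stained live at seeding with Hoechst33342, BioTracker Green Microtubule Cytoskeleton Dye, MitoTracker Red and Annexin V Alexa Fluor 680 were imaged on a CQ1 microscope at 37°C and 5% CO2 after compound addition. Their classification by CellPathfinder machine-learning gating ran from Hoechst high-intensity objects versus normal cells, to healthy, pyknosed or fragmented nuclei among normal cells, to mitotic or apoptotic among pyknosed cells. Tubulin, mitochondrial-mass and membrane-permeability phenotypes are per cents of healthy-nucleus cells.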

[1] = 12 h, 1 µM, compound concentration 1 uM, replicate 1
[2] = 12 h, 1 µM, compound concentration 1 uM, replicate 2
[3] = 12 h, 10 µM, compound concentration 10 uM, replicate 1
[4] = 12 h, 10 µM, compound concentration 10 uM, replicate 2
[5] = 24 h, 1 µM, compound concentration 1 uM, replicate 1
[6] = 24 h, 1 µM, compound concentration 1 uM, replicate 2
[7] = 24 h, 10 µM, compound concentration 10 uM, replicate 1
[8] = 24 h, 10 µM, compound concentration 10 uM, replicate 2
[9] = 48 h, 1 µM, compound concentration 1 uM, replicate 1
[10] = 48 h, 1 µM, compound concentration 1 uM, replicate 2
[11] = 48 h, 10 µM, compound concentration 10 uM, replicate 1
[12] = 48 h, 10 µM, compound concentration 10 uM, replicate 2

CC[C@H]1OC(=O)[C@H](C)[C@@H](O[C@H]2C[C@@](C)(OC)[C@@H](O)[C@H](C)O2)[C@H](C)[C@@H](O[C@@H]2O[C@H](C)C[C@H](N(C)C)[C@H]2O)[C@@]2(C)CC(C)=C(O2)[C@H](C)[C@@H](O)[C@]1(C)O
Population Apoptotic (%) [1]: 37%
Population Fragmented Nuclei (%) [1]: 13%
Population Healthy Nuclei (%) [1]: 72%
Population Hoechst High Intensity Objects (%) [1]: 2%
Population Membrane Permeable-Phenotype (%) [1]: 0%
Population Mitochondria Different-Phenotype (%) [1]: 8%
Population Mitotic Cells (%) [1]: 62%
Population Normal (%) [1]: 97%
Population Pyknosed Nuclei (%) [1]: 13%
Population Tubulin-Different-Phenotype (%) [1]: 40%
Total Cell Count [1]: 176
Population Apoptotic (%) [2]: 46%
Population Fragmented Nuclei (%) [2]: 23%
Population Healthy Nuclei (%) [2]: 57%
Population Hoechst High Intensity Objects (%) [2]: 3%
Population Membrane Permeable-Phenotype (%) [2]: 9%
Population Mitochondria Different-Phenotype (%) [2]: 6%
Population Mitotic Cells (%) [2]: 53%
Population Normal (%) [2]: 96%
Population Pyknosed Nuclei (%) [2]: 18%
Population Tubulin-Different-Phenotype (%) [2]: 53%
Total Cell Count [2]: 170
Population Apoptotic (%) [3]: 48%
Population Fragmented Nuclei (%) [3]: 24%
Population Healthy Nuclei (%) [3]: 63%
Population Hoechst High Intensity Objects (%) [3]: 3%
Population Membrane Permeable-Phenotype (%) [3]: 0%
Population Mitochondria Different-Phenotype (%) [3]: 25%
Population Mitotic Cells (%) [3]: 52%
Population Normal (%) [3]: 96%
Population Pyknosed Nuclei (%) [3]: 12%
Population Tubulin-Different-Phenotype (%) [3]: 86%
Total Cell Count [3]: 205
Population Apoptotic (%) [4]: 40%
Population Fragmented Nuclei (%) [4]: 41%
Population Healthy Nuclei (%) [4]: 33%
Population Hoechst High Intensity Objects (%) [4]: 4%
Population Membrane Permeable-Phenotype (%) [4]: 14%
Population Mitochondria Different-Phenotype (%) [4]: 11%
Population Mitotic Cells (%) [4]: 59%
Population Normal (%) [4]: 95%
Population Pyknosed Nuclei (%) [4]: 25%
Population Tubulin-Different-Phenotype (%) [4]: 73%
Total Cell Count [4]: 133
Population Apoptotic (%) [5]: 52%
Population Fragmented Nuclei (%) [5]: 18%
Population Healthy Nuclei (%) [5]: 69%
Population Hoechst High Intensity Objects (%) [5]: 4%
Population Membrane Permeable-Phenotype (%) [5]: 0%
Population Mitochondria Different-Phenotype (%) [5]: 7%
Population Mitotic Cells (%) [5]: 47%
Population Normal (%) [5]: 95%
Population Pyknosed Nuclei (%) [5]: 12%
Population Tubulin-Different-Phenotype (%) [5]: 45%
Total Cell Count [5]: 173
Population Apoptotic (%) [6]: 46%
Population Fragmented Nuclei (%) [6]: 29%
Population Healthy Nuclei (%) [6]: 52%
Population Hoechst High Intensity Objects (%) [6]: 3%
Population Membrane Permeable-Phenotype (%) [6]: 7%
Population Mitochondria Different-Phenotype (%) [6]: 5%
Population Mitotic Cells (%) [6]: 53%
Population Normal (%) [6]: 96%
Population Pyknosed Nuclei (%) [6]: 17%
Population Tubulin-Different-Phenotype (%) [6]: 36%
Total Cell Count [6]: 176
Population Apoptotic (%) [7]: 52%
Population Fragmented Nuclei (%) [7]: 22%
Population Healthy Nuclei (%) [7]: 69%
Population Hoechst High Intensity Objects (%) [7]: 2%
Population Membrane Permeable-Phenotype (%) [7]: 0%
Population Mitochondria Different-Phenotype (%) [7]: 37%
Population Mitotic Cells (%) [7]: 47%
Population Normal (%) [7]: 97%
Population Pyknosed Nuclei (%) [7]: 8%
Population Tubulin-Different-Phenotype (%) [7]: 89%
Total Cell Count [7]: 199
Population Apoptotic (%) [8]: 46%
Population Fragmented Nuclei (%) [8]: 40%
Population Healthy Nuclei (%) [8]: 39%
Population Hoechst High Intensity Objects (%) [8]: 1%
Population Membrane Permeable-Phenotype (%) [8]: 8%
Population Mitochondria Different-Phenotype (%) [8]: 12%
Population Mitotic Cells (%) [8]: 53%
Population Normal (%) [8]: 98%
Population Pyknosed Nuclei (%) [8]: 20%
Population Tubulin-Different-Phenotype (%) [8]: 81%
Total Cell Count [8]: 127
Population Apoptotic (%) [9]: 55%
Population Fragmented Nuclei (%) [9]: 17%
Population Healthy Nuclei (%) [9]: 71%
Population Hoechst High Intensity Objects (%) [9]: 3%
Population Membrane Permeable-Phenotype (%) [9]: 0%
Population Mitochondria Different-Phenotype (%) [9]: 9%
Population Mitotic Cells (%) [9]: 44%
Population Normal (%) [9]: 96%
Population Pyknosed Nuclei (%) [9]: 11%
Population Tubulin-Different-Phenotype (%) [9]: 57%
Total Cell Count [9]: 168
Population Apoptotic (%) [10]: 56%
Population Fragmented Nuclei (%) [10]: 32%
Population Healthy Nuclei (%) [10]: 54%
Population Hoechst High Intensity Objects (%) [10]: 2%
Population Membrane Permeable-Phenotype (%) [10]: 7%
Population Mitochondria Different-Phenotype (%) [10]: 5%
Population Mitotic Cells (%) [10]: 43%
Population Normal (%) [10]: 97%
Population Pyknosed Nuclei (%) [10]: 13%
Population Tubulin-Different-Phenotype (%) [10]: 56%
Total Cell Count [10]: 173
Population Apoptotic (%) [11]: 84%
Population Fragmented Nuclei (%) [11]: 24%
Population Healthy Nuclei (%) [11]: 68%
Population Hoechst High Intensity Objects (%) [11]: 8%
Population Membrane Permeable-Phenotype (%) [11]: 0%
Population Mitochondria Different-Phenotype (%) [11]: 40%
Population Mitotic Cells (%) [11]: 15%
Population Normal (%) [11]: 91%
Population Pyknosed Nuclei (%) [11]: 6%
Population Tubulin-Different-Phenotype (%) [11]: 91%
Total Cell Count [11]: 216
Population Apoptotic (%) [12]: 58%
Population Fragmented Nuclei (%) [12]: 43%
Population Healthy Nuclei (%) [12]: 47%
Population Hoechst High Intensity Objects (%) [12]: 7%
Population Membrane Permeable-Phenotype (%) [12]: 6%
Population Mitochondria Different-Phenotype (%) [12]: 8%
Population Mitotic Cells (%) [12]: 41%
Population Normal (%) [12]: 92%
Population Pyknosed Nuclei (%) [12]: 9%
Population Tubulin-Different-Phenotype (%) [12]: 78%
Total Cell Count [12]: 139

Source: ChEMBL document CHEMBL5058577, “EUbOPEN Chemogenomics Library 2 (Multiplex)” (2022)
